Experiment [1] has as its target T1, Phospholipase A2, major isoenzyme (Sus scrofa, UniProt P00592). The experiment is described as follows: In vitro inhibition of porcine pancreatic phospholipase A2 evaluated by Deoxycholate-phospholipid mixed micelle assay. An outline of the steps: (§1)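 Porcine pancreatic PLA2 at 0.074 μg/mL, with 2 mM CaCl2, 2.4 mM sodium deoxycholate and 100 μM 1-stearoyl-2-arachidonoyl-L-phosphatidylcholine traced with 22 000 dpm 1-stearoyl-2-[14C]arachidonoyl-PC, in 50 mM Tris-HCl pH 8.2. Inhibitor was added in methanol at 1% of assay volume. After 8 min at 37 °C, released [14C]arachidonic acid was extracted and counted by scintillation, under hopping-kinetics conditions.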

The target in experiment [2] is T1, Phospholipase A2, major isoenzyme. The experiment is described as follows: In vitro inhibition of porcine pancreatic phospholipase A2 evaluated by monomeric substrate assay. The essentials: (§2)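 The monomeric thioester substrate was used at 5.44 mM, below its CMC of 14 mM. The assay also held 0.2 mM DTNB, 0.25 mM CaCl2 and 0.5 μg/mL porcine pancreatic PLA2 in 10 mM sodium phosphate pH 7.5. Inhibitor or methanol made up 2.5% of the volume. Rates were followed over 16 h at about 22 °C. Inhibition was calculated against solvent controls after subtracting nonenzymic hydrolysis.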

Experiment [3] shares this target. The experiment is described as follows: In vitro inhibition of porcine pancreatic phospholipase A2 evaluated by Deoxycholate-phospholipid mixed micelle assay; not active at the highest concentration tested. The essentials: as §1
For experiment [4] the target is unchanged. Description: In vitro inhibition of porcine pancreatic phospholipase A2 evaluated by monomeric substrate assay; not active at the highest concentration tested. The essentials: as §2
The target in experiment [5] is Phospholipase A2, major isoenzyme (Sus scrofa) (UniProt P00592). Description: In vitro inhibition of porcine pancreatic phospholipase A2 by Deoxycholate-phospholipid mixed micelle assay at 30 uM.

Each structure is given as a SMILES string.

For orientation: IC50 means the concentration needed to halve the response being measured. Usually inhibition stands for the percentage by which the read-out fell short of the control. Low values mean little suppression, high ones strong suppression.

T1 sequence (P00592 whole entry): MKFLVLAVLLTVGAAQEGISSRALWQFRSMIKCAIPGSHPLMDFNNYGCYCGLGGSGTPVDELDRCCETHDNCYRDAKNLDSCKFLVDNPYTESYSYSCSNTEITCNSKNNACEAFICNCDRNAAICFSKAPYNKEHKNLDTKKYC
Sequence of Phospholipase A2, major isoenzyme (Sus scrofa) (P00592 23-146 limits assumed): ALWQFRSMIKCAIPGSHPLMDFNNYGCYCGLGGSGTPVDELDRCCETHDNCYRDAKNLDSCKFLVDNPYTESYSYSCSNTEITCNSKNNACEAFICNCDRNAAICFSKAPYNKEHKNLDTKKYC

In the case of `CCCCCCCCCCCCCCCC(=O)OCC(COP(=O)(O)OCCO)NC(=O)CCCCCCCCCCCCC` (stereo unspecified), the IC50 in experiment [1] worked out at 3.5 µM; in experiment [2], 0.03 µM.

Regarding `CCCCCCCCCCCCCCCC(=O)N[C@H](C)COP(=O)([O-])OCC[N+](C)(C)C`, the IC50 was 189 µM in experiment [1] and 1.4 µM in experiment [2].

With `CCCCCCCCCCCCCCCC(=O)N[C@H](COP(=O)([O-])OCC[N+](C)(C)C)CC(C)C`, the IC50 result was “Not Active” in experiment [3] and 4.5 µM in experiment [2].

On to `CCCCCCCCCCCCCCCC(=O)N[C@@H](COP(=O)(O)OCCO)CC(C)C`, for which the IC50 was 2.6 µM in experiment [1] and 0.03 µM in experiment [2].

With `CCCCCC/C=C/CC(=O)N[C@H](COP(=O)([O-])OCC[N+](C)(C)C)CC(C)C`, the IC50 entry in experiment [4] is “Not Active”.

In the case of `CCCCCCCCCCCCCCCC(=O)NCCOP(=O)([O-])OCC[N+](C)(C)C`, the results for the IC50 in experiment [1] and in experiment [2] were 300 µM and 4 µM, respectively.

On to `CCCCCCCCCCCCCCCC(=O)N[C@@H](COP(=O)(O)O)Cc1ccccc1`, for which the inhibition in experiment [5] is 42%. Further, half-maximal inhibition in experiment [2] (IC50) was put at 5 µM.

`CCCCCCCCCCCCCCCCCCOC[C@H](COP(=O)([O-])OCC[N+](C)(C)C)NC(=O)CCCCCCCCCCCCCCC`: the IC50 in experiment [1] was determined as 15 µM. This lies in the double-digit micromolar range.

With `CCCCCC/C=C/CC(=O)N[C@@H](COP(=O)([O-])OCC[N+](C)(C)C)CC(C)C`, the 50% inhibitory concentration (IC50) in experiment [2] was found to be 6 µM.

In the case of `CCCCCCCCCCCC(=O)NCCOP(=O)([O-])OCC[N+](C)(C)C`, the IC50 result in experiment [4] and in experiment [3] was “Not Active” throughout.

On to `C[N+](C)(C)CCOP(=O)([O-])OCCNC(=O)c1ccc2ccccc2c1`, for which, in experiment [3], the IC50 entry is on record as “Not Active”.

With `CCCCCCCCCCCCCCCC(=O)N[C@@H](COP(=O)([O-])OCC[N+](C)(C)C)CC(C)C`, the IC50 in experiment [1] amounted to 30 µM; in experiment [2] it was 0.23 µM.

`CCCCCCCCCCCCCCCC(=O)N[C@@H](COP(=O)(O)O)CC(C)C`: in experiment [5], the inhibition was 22%. In experiment [2], this molecule displayed an IC50 of 10 µM.

For `CC(C)C[C@H](COP(=O)([O-])OCC[N+](C)(C)C)NC(=O)Cc1ccc2ccccc2c1`, the IC50 result in experiment [3] is “Not Active”; in experiment [2], 160 µM.

For the molecule `C[N+](C)(C)CCOP(=O)([O-])OCCNC(=O)Cc1ccc2ccccc2c1`, the IC50 result in experiment [3] was “Not Active”; in experiment [2] it was over 1000 µM.

The record behind these values is ChEMBL document CHEMBL1126273, “Design and synthesis of some substrate analogue inhibitors of phospholipase A2 and investigations by NMR and molecular modeling into the binding interactions in the enzyme-inhibitor complex” (J Med Chem, 1992).
